Assay [1] addresses T1, Gag-Pol polyprotein [489-587] (Human immunodeficiency virus 1, UniProt P04585).
T1 construct: 489-587
Description: Tested in vitro against strand -transfer (ST) activity in the presence of Mg2+ as the cationic cofactor. The method, boiled down: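 Strand transfer by purified recombinant HIV-1 integrase with Mg2+ as cofactor, monitored in a microtiter plate format with viral-end and target DNAs; product detected through a digoxygenin label in the DNA; compounds titrated.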

The target of assay [2] is T1, Gag-Pol polyprotein [489-587]. Put plainly: Inhibition of 3'-processing (TC) in the presence of Mn2+ in vitro. The method in brief:
(§1)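 Purified recombinant HIV-1 integrase with DNAs mimicking one viral cDNA end and a target DNA, Mn2+ as the divalent cofactor; compounds titrated in. Terminal cleavage (3'-processing) and strand-transfer products resolved and read by gel assay.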

For assay [3] the target is unchanged. Description: Inhibition of strand -transfer (ST) activity in the presence of Mn2+. The method, boiled down: as §1

SMILES strings stand for the structures. Where a name gives a salt, the structure may show the parent alone.

As for `CC1(C)CC2(CC(C)(C)c3c(Br)c(OS(=O)(=O)O)c(OS(=O)(=O)O)c(Br)c32)c2c(Br)c(OS(=O)(=O)O)c(OS(=O)(=O)O)c(Br)c21` [3,3,3',3'-tetramethyl-1,1'-spirobi(indan)-4,4',7,7'-tetrabromo-5,5',6,6'-tetrol tetrasulfate], the IC50 in assay [1] stood at 4 µM; in assay [2] it was 1.4 µM; in assay [3] it was 0.35 µM.

Consider `CC1(C)CC2(CC(C)(C)c3cc(OS(=O)(=O)O)c(OS(=O)(=O)O)cc32)c2cc(OS(=O)(=O)O)c(OS(=O)(=O)O)cc21` [3,3,3',3'-tetramethyl-1,1'-spirobi(indan)-5,5',6,6'-tetrol tetrasulfate], for which the figures for the IC50 in assay [2] and in assay [3] were 2.8 µM and 2 µM, respectively.

Consider `CC1(C)CC2(CC(C)(C)c3cc(N)c(O)cc32)c2cc(O)c(N)cc21` [3,3,3',3'-tetramethyl-1,1'-spirobi(indan)-5,5'-diamino-6,6'-diol Dihydrochloric salt], for which, in assay [1], the IC50 stood at 33 µM.

For `CC1(C)CC2(CC(C)(C)c3ccc(O)c(NC(N)=O)c32)c2cc(O)c(NC(N)=O)cc21` (centres undefined) [3,3,3',3'-tetramethyl-1,1'-spirobi(indan)-6,6'-dihydroxy-5,7'-bisurea], the IC50 in assay [2] came to 420 µM; in assay [3], 350 µM.

Take `CC1(C)CC2(CC(C)(C)c3ccc(O)cc32)c2cc(O)ccc21` [3,3,3',3'-tetramethyl-1,1'-spirobi[2,3-dihydro-1H-indene]-6,6'-diol]: the values for the IC50 in assay [2] and in assay [3] were 275 µM and 231 µM, respectively.

Consider `CC1(C)CC2(CC(C)(C)c3cc([N+](=O)[O-])c(O)c([N+](=O)[O-])c32)c2cc(O)c([N+](=O)[O-])cc21` (centres undefined) [3,3,3',3'-tetramethyl-5,5',7'-trinitro-1,1'-spirobi[2,3-dihydro-1H-indene]-6,6'-diol], for which the IC50 turned out to be 47 µM in assay [1], 44 µM in assay [2] and 25 µM in assay [3].

In the case of `CC1(C)CC2(CC(C)(C)c3ccc(O)c([N+](=O)[O-])c32)c2cc(O)c([N+](=O)[O-])cc21` (centres undefined) [3,3,3',3'-tetramethyl-5,7'-dinitro-1,1'-spirobi[2,3-dihydro-1H-indene]-6,6'-diol], the IC50 is 100 µM in assay [1], 47 µM in assay [2] and 53 µM in assay [3].

Turning to `CC1(C)CC2(CC(C)(C)c3c(Br)c(O)c(O)c(Br)c32)c2c(Br)c(O)c(O)c(Br)c21` [4,4',7,7'-tetrabromo-3,3,3',3'-tetramethyl-1,1'-spirobi[2,3-dihydro-1H-indene]-5,5',6,6'-tetraol], the IC50 in assay [1] is 15 µM; in assay [2], 3.14 µM; in assay [3], 1.78 µM.

In the case of `CC1(C)CC2(CC(C)(C)c3cc(Br)c(O)cc32)c2cc(O)c(Br)cc21` [5,5'-dibromo-3,3,3',3'-tetramethyl-1,1'-spirobi[2,3-dihydro-1H-indene]-6,6'-diol], the IC50 in assay [2] worked out at 11 µM; in assay [3], 10 µM.

Take `CC1(C)CC2(CC(C)(C)c3cc(I)c(O)cc32)c2cc(O)c(I)cc21` [5,5'-diiodo-3,3,3',3'-tetramethyl-1,1'-spirobi[2,3-dihydro-1H-indene]-6,6'-diol]: the half-maximal inhibitory concentration (IC50) stood at 6.28 µM in assay [2] and 3.12 µM in assay [3].

Regarding `CC1(C)CC2(CC(C)(C)c3cc(C=O)c(O)cc32)c2cc(O)c(C=O)cc21` [6,6'-dihydroxy-3,3,3',3'-tetramethyl-1,1'-spirobi[2,3-dihydro-1H-indene]-5,5'-dicarbaldehyde], the figures for the IC50 in assay [1], in assay [2] and in assay [3] were 16 µM, 35 µM and 6 µM, respectively.

Take `CC1(C)CC2(CC(C)(C)c3cc(S(=O)(=O)O)c(O)cc32)c2cc(O)c(S(=O)(=O)O)cc21` [6,6'-dihydroxy-3,3,3',3'-tetramethyl-1,1'-spirobi[2,3-dihydro-1H-indene]-5,5'-disulfonic acid]: the IC50 in assay [1] was found to be 69 µM.

As for `CC1(C)CC2(CC(C)(C)c3cc(O)c(O)cc32)c2cc(O)c(O)cc21` [HIV-1 Integrase Inhibitor], the figures for the IC50 in assay [2] and in assay [3] were 17 µM and 5 µM, respectively.

As a reminder, the IC50 is the concentration that gives 50% inhibition.

For the origin of these results see BindingDB's records for doi:10.1021/jm990600c (University of California, 2000).
